8 compounds from ChEMBL document CHEMBL1138446, “The design, synthesis, and antiviral activity of monofluoro and difluoro analogues of 4'-azidocytidine against hepatitis C virus replication: the discovery of 4'-azido-2'-deoxy-2'-fluorocytidine and 4'-azido-2'-dideoxy-2',2'-difluorocytidine” (J Med Chem, 2009) can be followed below.

The nature of data set [1]: Cytotoxicity against human 2209-23 cells assessed as cell viability by WST-1 assay. It counts as cell-based. In a few lines: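 Viability of the same 2209-23 replicon cells was measured by the WST-1 assay. Values are reported as CC50.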
In general terms: Tetrazolium dyes change colour on reduction, which living cells bring about.

The test system of another data set is Hepatitis C virus. The experiment in a line: Antiviral activity against HCV 1b infected in human 2209-23 cells by replicon assay. The format is functional, organism-based, Hepacivirus hominis. On the technique in general: In antiviral work, replicon cells carry a viral genome segment that copies itself.
Data set [2] in a line: Antiproliferative activity against human 2209-23 cells assessed as [3H]thymidine incorporation by scintillation proximity assay. It counts as cell-based. In a few lines:
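Proliferation of the GT-1b stable replicon line 2209-23 was measured as tritiated thymidine incorporation into cellular DNA by scintillation proximity assay. Values are reported as IC50.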
In general terms: Dividing cells build labelled thymidine or BrdU into new DNA.

Data set [3] is described as follows: Inhibition of HCV NS5B polymerase-mediated RNA synthesis. Also noted: species or system Hepacivirus hominis.

Broadly, the CC50 is the concentration that lowers cell viability or growth by half. For orientation: EC50 means the concentration that produces a half-maximal response. Higher therefore signals lower potency in that assay. Consider `[N-]=[N+]=N[C@]1(CO)O[C@@H](n2ccc(N)nc2=O)[C@H](O)[C@@H]1F`, for which the CC50 in data set [1] is more than 100 µM. The compound further registered an EC50 with Hepatitis C virus of more than 100 µM.

Turning to `[N-]=[N+]=N[C@]1(CO)O[C@@H](n2ccc(N)nc2=O)C(F)(F)[C@@H]1O`, in data set [1], the CC50 is more than 100 µM. Moreover, the EC50 with Hepatitis C virus stood at 0.066 µM.

By IC50 is commonly meant the point on the concentration scale where inhibition reaches its midpoint. As to `[N-]=[N+]=N[C@]1(CO)O[C@@H](n2ccc(N)nc2=O)[C@@H](F)[C@@H]1O` [RO-0622], the CC50 in data set [1] is more than 100 µM. Moreover, in data set [2], the IC50 was more than 100 µM. Moreover, the EC50 in the data set on Hepatitis C virus was 0.024 µM.

With `[N-]=[N+]=N[C@]1(CO)O[C@@H](n2ccc(N)nc2=O)[C@H](O)[C@@H]1O` [4'-AZIDOCYTIDINE], the EC50 (in data set [3]; in the data set with Hepatitis C virus) was 1.28 µM throughout. Further, the CC50 in data set [1] is more than 2000 µM. The IC50 in data set [2] is more than 100 µM.

In the case of `Nc1ccn([C@@H]2O[C@H](CO)[C@@H](O)[C@@H]2F)c(=O)n1`, the CC50 in data set [1] was more than 100 µM. The IC50 in data set [2] came out at 0.174 µM. This compound also showed an EC50 in the data set on Hepatitis C virus of 0.114 µM.

`[N-]=[N+]=N[C@]1(CO)O[C@@H](n2ccc(N)nc2=O)[C@H](F)[C@@H]1O`: the CC50 in data set [1] is more than 100 µM. Also, in data set [2], the IC50 was more than 100 µM. This compound also had an EC50 in the data set with Hepatitis C virus of 4.02 µM.

For `[N-]=[N+]=N[C@]1(CO)O[C@@H](n2ccc(N)nc2=O)[C@@H](O)[C@@H]1O`, the CC50 in data set [1] was more than 1000 µM. Besides, the IC50 in data set [2] is more than 100 µM. Further, in the data set with Hepatitis C virus, the half-maximal effective concentration (EC50) stood at 0.171 µM.

For the compound `[N-]=[N+]=N[C@]1(CO)O[C@@H](n2ccc(N)nc2=O)[C@H](O)[C@H]1F`, the CC50 in data set [1] was more than 100 µM. In the data set with Hepatitis C virus, the EC50 was more than 100 µM.
